Laboratory results taken from PubChem BioAssay AID651924 (Vanderbilt Specialized Chemistry Center, 2012).
Active and inactive are the calls of the source. No rule for the calls is given here.

Biological target: Muscarinic acetylcholine receptor M2 (Homo sapiens) (UniProt P08172)
Assay: human M2 receptor potentiation, selectivity assay for M5 PAM project, CHO cells (AID 651924)
Procedure, shortened: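 Material: CHO-K1 hM2/Gqi5 cells; medium: HEPES/probenecid-supplemented HBSS, pH 7.4; also added: acetylcholine EC20; compound dosing: final DMSO 0.3%; incubation: compound pre-incubation 1.5 min, acetylcholine stimulation 50 s, 25 °C; measured by: calcium fluorescence with Fluo-4 AM, dye loaded 45–60 min at 37 °C; measure: % of maximal acetylcholine response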

Chain of Muscarinic acetylcholine receptor M2 (Homo sapiens) (P08172 whole entry, looked up): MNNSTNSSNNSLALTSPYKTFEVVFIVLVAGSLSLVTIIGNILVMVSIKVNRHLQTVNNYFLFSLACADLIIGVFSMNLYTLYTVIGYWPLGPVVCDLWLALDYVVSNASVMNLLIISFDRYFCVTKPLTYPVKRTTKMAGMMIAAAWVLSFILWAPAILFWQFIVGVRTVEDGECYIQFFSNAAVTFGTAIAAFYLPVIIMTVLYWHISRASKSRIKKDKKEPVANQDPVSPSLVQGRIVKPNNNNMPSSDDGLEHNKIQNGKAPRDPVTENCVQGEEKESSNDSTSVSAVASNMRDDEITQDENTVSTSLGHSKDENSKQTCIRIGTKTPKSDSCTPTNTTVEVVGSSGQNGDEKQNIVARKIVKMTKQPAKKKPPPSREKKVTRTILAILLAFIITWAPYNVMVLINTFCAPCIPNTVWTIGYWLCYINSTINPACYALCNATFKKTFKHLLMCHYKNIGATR

With `O=C1C(=O)N(CCOc2ccccc2)c2ccc(OC(F)(F)F)cc21` the outcome was “inactive”.
